Assay results published in publication PMC3495823 (Cell Cycle, 2012).

Tests used:
[1] = Octanol-PBS partition coefficient; type: physicochemical; settings: n-octanol/PBS, pH 7.4
Procedure, shortened: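 Shake-flask method: 1 mg compound was dissolved in 1 mL octanol-saturated PBS pH 7.4 and shaken with 1 mL PBS-saturated octanol for 24 h at 37°C. Phases were separated by centrifugation (10,000 rpm, 10 min) and each was analysed by LC-MS/MS. LogD7.4 was calculated from the ratio of peak AUCs, each normalized to its injection volume.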

[2] = Tissue distribution by LC-MS/MS after intraperitoneal injection; type: in vivo, mouse; settings: 20 mg/kg i.p.
Procedure, shortened: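 Mice received 20 mg/kg in peanut oil i.p. or by oral gavage; tissues and cardiac blood were taken 1, 4 and 24 h later, with brain cortex and cerebellum at 4 h. Weighed tissues (or 30 µL serum in water) were extracted three times with dichloromethane and analysed by ESI-positive LC-MS/MS. Levels came from peak AUC against calibration curves, with internal-standard normalization for quantification; three samples per point.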

[3] = normal mice, 4 hours after injection

logD [1]: 0.15 ± 0.002 | detection in kidney, spleen, pancreas, prostate lung and serum [2]: detected | overall tissue and serum levels compared with VMY [2]: lower than VMY | concentration in cerebellar tissue [2, 3]: not detected | concentration in cortical tissue [2, 3]: not detected
SMILES: CC(C)[C@H](CO)Nc1nc(Nc2ccc(C(=O)O)c(Cl)c2)c2ncn(C(C)C)c2n1 [PVB, purvalanol B]
